# Results from ChEMBL document CHEMBL3112577, “Discovery of novel chiral diazepines as bombesin receptor subtype-3 (BRS-3) agonists with low brain penetration” (Bioorg Med Chem Lett, 2014).
# Columns and labels:
# [1] = Octanol-phosphate buffered saline distribution coefficient, log D of the compound at pH 7.4; type: physicochemical
# Summary of the method: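 LogD was measured as partitioning between 1-octanol and phosphate-buffered saline at pH 7.4.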
# [2] = target: T1, Bombesin receptor subtype-3 (Mus musculus, UniProt O54798); assay: Agonist activity at mouse BRS-3 expressed in CHOK1 cells after 1 hr by HTRF assay; type: cell-based, CHO-K1
# T1 sequence (O54798 whole entry): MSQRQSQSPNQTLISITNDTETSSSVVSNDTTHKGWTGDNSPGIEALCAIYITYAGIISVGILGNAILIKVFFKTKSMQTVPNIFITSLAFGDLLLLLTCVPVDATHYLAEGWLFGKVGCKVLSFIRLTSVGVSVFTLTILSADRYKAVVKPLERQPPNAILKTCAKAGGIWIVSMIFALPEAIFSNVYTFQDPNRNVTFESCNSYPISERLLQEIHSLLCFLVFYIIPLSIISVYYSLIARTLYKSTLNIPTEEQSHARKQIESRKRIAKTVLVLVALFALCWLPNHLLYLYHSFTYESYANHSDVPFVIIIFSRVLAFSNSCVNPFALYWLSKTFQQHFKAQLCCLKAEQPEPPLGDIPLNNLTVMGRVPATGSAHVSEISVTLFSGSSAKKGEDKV
# Summary of the method: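 CHO-K1 cells stably expressing mouse BRS-3 were plated at 200,000 cells/well and grown 24 h at 37 °C in CO₂. Compounds in HAM with 0.1% BSA plus 20 mM LiCl were added for 1 h at 37 °C. IP1 was detected by HTRF with d2-IP1 and cryptate anti-IP1 antibody after overnight at 4 °C in the dark, read as the 665/620 nm ratio and converted with on-plate IP1 standards. EC50 came from a nonlinear curve fit, averaged over at least 3 runs.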
# [3] = target: T2, Bombesin receptor subtype-3 (Homo sapiens, UniProt P32247); assay: Agonist activity at human BRS-3 expressed in CHOK1 cells after 1 hr by HTRF assay; type: cell-based, CHO-K1
# T2 sequence (P32247 whole entry): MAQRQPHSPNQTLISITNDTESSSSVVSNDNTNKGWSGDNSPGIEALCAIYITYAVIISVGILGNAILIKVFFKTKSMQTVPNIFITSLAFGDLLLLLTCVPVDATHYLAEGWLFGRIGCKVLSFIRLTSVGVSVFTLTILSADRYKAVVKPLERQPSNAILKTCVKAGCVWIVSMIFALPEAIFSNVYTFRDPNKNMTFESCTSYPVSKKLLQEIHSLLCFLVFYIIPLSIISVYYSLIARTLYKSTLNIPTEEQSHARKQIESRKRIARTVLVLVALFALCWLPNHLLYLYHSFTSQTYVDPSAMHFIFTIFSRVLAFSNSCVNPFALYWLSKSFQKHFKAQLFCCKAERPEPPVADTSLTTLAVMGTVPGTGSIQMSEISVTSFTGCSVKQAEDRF
# [4] = Ratio of drug level in brain to plasma of mouse at 30 mg/kg, po after 2.5 hrs; type: ADME, organism-based; design: dose 30 mg/kg, route oral
# Summary of the method: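 Mice given a single oral dose of 30 mg/kg. Brain and plasma concentrations were measured 2.5 h after dosing, and Kp brain was taken as the brain-to-plasma concentration ratio.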
# [5] = Half life in mouse at 10 mg/kg, po; type: ADME, organism-based; design: dose 10 mg/kg, route oral; conditions: in vivo
# Summary of the method: (§1)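 Two mice per compound given 10 mg/kg orally in DMA/PG/(20%HPbCD/saline) 10/10/80; values are the average of the 2 mice.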
# [6] = Metabolic stability in mouse liver microsomes assessed as compound remaining after 0.5 hrs; type: ADME, Microsome; conditions: read-out: Stability
# Summary of the method: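 Compound was incubated 0.5 h with mouse liver microsomes and the percentage of parent remaining was reported.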
# [7] = AUC in mouse at 10 mg/kg, po; type: ADME, organism-based; design: dose 10 mg/kg, route oral; conditions: plasma; summary of the method: as §1
# [8] = Cmax in mouse at 10 mg/kg, po; type: ADME, organism-based; design: dose 10 mg/kg, route oral; conditions: in vivo; summary of the method: as §1
# [9] = Fraction unbound in mouse plasma; type: ADME, cell-free
# [10] = Solubility of the compound in JP1; type: physicochemical
# [11] = Solubility of the compound in JP2; type: physicochemical
SMILES,logD [1],EC50 [2] [nM],EC50 [3] [nM],further results
O=C(O)C[C@@H]1c2ccc(C(F)(F)F)nc2NCCN1C(=O)Cc1cccc(Oc2ccccc2)c1,1.2,3.4,1.6,
CC(C)(O)c1nc(-c2cccc3c2N(S(=O)(=O)c2ccc(OC(F)(F)F)cc2)Cc2ccc(C(F)(F)F)nc2N3)no1,,22,1.4,
O=C(O)CC1c2ccc(C(F)(F)F)nc2NCCN1C(=O)Cc1cccc(Oc2ccccc2)c1 (stereo not given),1.2,15,13,
COc1cccc(CC(=O)N2CCNc3nc(C(F)(F)F)ccc3C2)c1,,1780,2040,
O=C(O)C1c2ccc(C(F)(F)F)nc2NCCN1C(=O)Cc1cccc(Oc2ccccc2)c1 (stereo not given),,2260,1560,
O=C(Cc1cccc(Oc2ccccc2)c1)N1Cc2ccc(C(F)(F)F)nc2Nc2ccccc21,,46,25,
O=C(Cc1cccc(Oc2ccccc2F)c1)N1CCNc2nc(C(F)(F)F)ccc2C1,4.5,3.5,6.9,
O=C(Cc1cccc(Oc2ccccc2)c1)N1CCNc2nc(C(F)(F)F)ccc2C1CCO (stereo not given),,11,11,
O=C(Nc1cccc(Oc2ccccc2)c1)N1CCNc2nc(C(F)(F)F)ccc2C1,,1380,4380,
O=C(Cc1cccc(OC2CCCCC2)c1)N1CCNc2nc(C(F)(F)F)ccc2C1,4.4,8.7,8.1,
CC(C)(C)c1ccc(CC(=O)N2Cc3ccc(C(F)(F)F)nc3Nc3ccccc32)cc1,,227,48,
CC(C)COc1cccc(CC(=O)N2CCNc3nc(C(F)(F)F)ccc3[C@H]2CC(=O)O)c1,0.9,62,17,Kp at 2.5 h [4]: 0.043; half-life [5]: 3.7 h; remaining at 0.5 h [6]: 70%; AUC [7]: 390 ng·h/mL; Cmax [8]: 360 ng/mL; fraction unbound [9]: 0.033; solubility [10]: 40 µg/mL; solubility [11]: 810 µg/mL
Cc1ccc(Oc2cccc(CC(=O)N3CCNc4nc(C(F)(F)F)ccc4C3)c2)cc1,> 4.8,1,1.3,
O=C(Cc1ccc(Oc2ccccc2)cc1)N1Cc2ccc(C(F)(F)F)nc2Nc2ccccc21,,> 10000,368,
O=C(Cc1cccc(OC2CCCC2)c1)N1CCNc2nc(C(F)(F)F)ccc2C1,,100,41,
O=C(Cc1cccc(Oc2ccc(F)cc2)c1)N1CCNc2nc(C(F)(F)F)ccc2C1,4.6,2.7,3.6,
O=C(O)C[C@H]1c2ccc(C(F)(F)F)nc2NCCN1C(=O)Cc1cccc(Oc2ccccc2)c1,1.2,3120,2070,

SMILES,logD [1],EC50 [2] [nM],EC50 [3] [nM],further results
O=C(Cc1cccc(Oc2cccnc2)c1)N1CCNc2nc(C(F)(F)F)ccc2C1,3.2,106,156,
O=C(Cc1cccc(Oc2ccccn2)c1)N1CCNc2nc(C(F)(F)F)ccc2C1,3.2,244,254,
Cc1ccc(Oc2cccc(CC(=O)N3CCNc4nc(C(F)(F)F)ccc4C3)c2)cn1,3.6,2.8,9.5,
Cc1ccc(Oc2cccc(CC(=O)N3CCNc4nc(C(F)(F)F)ccc4[C@H]3CC(=O)O)c2)cn1,0.3,3.5,1.7,Kp at 2.5 h [4]: 0.002; half-life [5]: 2.6 h; remaining at 0.5 h [6]: 94%; AUC [7]: 200 ng·h/mL; Cmax [8]: 90 ng/mL; fraction unbound [9]: 0.046; solubility [10]: 960 µg/mL; solubility [11]: 950 µg/mL
O=C(O)C[C@@H]1c2ccc(C(F)(F)F)nc2NCCN1C(=O)Cc1cccc(Oc2ccc(F)cc2)c1,1.2,2.7,1.7,
CCCCOc1cccc(CC(=O)N2CCNc3nc(C(F)(F)F)ccc3C2)c1,,52,59,
CC(C)(C)COc1cccc(CC(=O)N2CCNc3nc(C(F)(F)F)ccc3C2)c1,,121,199,
CC(=O)N1Cc2ccccc2N(Cc2ccccc2)CC1C(C)C (stereo not given),,256,916,
CC(C)C1CN(Cc2ccccc2)c2ccccc2CN1C(=O)Nc1cccc(N2CCOCC2)c1 (stereo not given),,34,131,
CC(C)COc1cccc(CC(=O)N2CCNc3nc(C(F)(F)F)ccc3C2)c1,4.3,62,70,
CC(C)(C)c1ccc(C(=O)N2Cc3ccc(C(F)(F)F)nc3Nc3ccccc32)cc1,,> 10000,> 10000,
CCOc1cccc(CC(=O)N2CCNc3nc(C(F)(F)F)ccc3C2)c1,,1210,2050,
O=C(Cc1cccc(Oc2ccccc2)c1)N1CCNc2nc(C(F)(F)F)ccc2C1,4.5,12.2,8.5,Kp at 2.5 h [4]: 0.72; half-life [5]: 0.82 h; remaining at 0.5 h [6]: 0.7%; AUC [7]: 41 ng·h/mL; Cmax [8]: 60 ng/mL; fraction unbound [9]: 0.0067; solubility [10]: 11 µg/mL; solubility [11]: 5.1 µg/mL
O=C(Cc1cccc(Oc2ccccc2)c1)N1CCNc2nc(C(F)(F)F)ccc2C1CO (stereo not given),4.1,19,12,
CC(C)Oc1cccc(CC(=O)N2CCNc3nc(C(F)(F)F)ccc3C2)c1,,569,381,
O=C(Cc1cccc(Oc2cccc(F)c2)c1)N1CCNc2nc(C(F)(F)F)ccc2C1,4.8,8.7,6.8,
O=C(Cc1cccc(Oc2ccncc2)c1)N1CCNc2nc(C(F)(F)F)ccc2C1,3.3,621,977,
